Measured values as given in the RNAGym collection of RNA variant scans (doi:10.1126/science.aae0568).
Fewer inactive variants are shown than the library holds.

B1: tRNA (parent)
chain: GUUCCGUUGGCGUAAUGGUAACGCGUCUCCCUCCUAAGGAGAAGACUGCGGGUUCGAGUCCCGUACGGAACG

Variants of: B1
Experiment: yeast fitness relative to wild type (ratio to wild type); higher = fitter; tRNA-Arg(CCU), competitive growth, 37 C, YPD
Procedure, shortened: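 The tRNA-Arg(CCU) gene variants were made by chemical synthesis with a 3% per-site mutation rate at 69 sites and inserted at the native genomic locus of Saccharomyces cerevisiae. After pooling, the strains were competed in YPD at 37°C for 24 hours in six parallel replicates. Gene amplicons from the start population and each end population were read by 100-nucleotide paired-end sequencing, and Darwinian fitness relative to wild type was taken from genotype frequency changes. Genotypes needed ≥ 100 starting reads, and estimates < 0.5 were set to 0.5.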

First: GUUCCGUUGGCGUAAUGGUAACGCGUCUCCCUCCUAAGGAGAAGACUGCGGGUUCGAGUCCUCCACGGAACG
Second: GUUCCGUUGGCGUAAUGGUAACGCGUCUCCCUCCUAAGGAGAAGACUGCGGGUUCGAGUCCGAUACGGAACG
The yeast fitness of the first is lower: 0.789 for the first, 0.796 for the second.

Going from GUUCCGUUGGCGUAAUGGUAACGCGUCUCCCUCCUAAGGAGAAGACUGCGGGUUCGAGUCCCGUUUGGAACG to GUUCCGUUGGCGUAAUGGUAACGCGUCUCCCUCCUAAGGAGAAGACUGCGGGUUCGAGUCCCGUAAGAAACG, the yeast fitness falls from 0.818 to 0.695.

Compared with GUUCCGUUGGCGUAAUGGUAACGCGUCUCCCUCCUAAGGAGAAGACUGCGGGUUCGAGUCCGGUUCGGAACG, GUUCCGUUGGCGUAAUGGUAACGCGUCUCCCUCCUAAGGAGAAGACUGCGGGUUCGAGUCUCGUACGUAACG is lower in yeast fitness: 0.75 for the first, 0.639 for the second.

Going from GUUCCGUUGGCGUAAUGGUAACGCGUCUCCCUCCUAAGGAGAAGACUGCGGGUUCGAGUCUCGUACGCAACG to GUUCCGUUGGCGUAAUGGUAACGCGUCUCCCUCCUAAGGAGAAGACUGCGGGUUCGAGUCUCGUACGAAACG, the yeast fitness rises from 0.68 to 0.711.

First: GUUCCGUUGGCGUAAUGGUAACGCGUCUCCCUCCUAAGGAGAAGACUGCGGGUUCGAGUCUCGUACGGUUCG
Second: GUUCCGUUGGCGUAAUGGUAACGCGUCUCCCUCCUAAGGAGAAGACUGCGGGUUCGAGUCUCGUACGGCACG
The yeast fitness of the first is lower: 0.678 for the first, 0.882 for the second.

First: GUUCCGUUGGCGUAAUGGUAACGCGUCUCCCUCCUAAGGAGAAGACUGCGGGUUCGAGUCCCAUACGGAUCG
Second: GUUCCGUUGGCGUAAUGGUAACGCGUCUCCCUCCUAAGGAGAAGACUGCGGGUUCGAGUCCCAUACGGACCG
The yeast fitness of the first is lower: 0.816 for the first, 0.973 for the second.

Going from GUUCCGUUGGCGUAAUGGUAACGCGUCUCCCUCCUAAGGAGAAGACUGCGGGUUCGAGUCCCAUACGGGACG to GUUCCGUUGGCGUAAUGGUAACGCGUCUCCCUCCUAAGGAGAAGACUGCGGGUUCGAGUCCCAUACGGCACG, the yeast fitness rises from 0.878 to 0.941.

Going from GUUCCGUUGGCGUAAUGGUAACGCGUCUCCCUCCUAAGGAGAAGACUGCGGGUUCGAGUCCCGAACGGAACG to GUUCCGUUGGCGUAAUGGUAACGCGUCUCCCUCCUAAGGAGAAGACUGCGGGUUCGAGUCCCGGACGGAACG, the yeast fitness rises from 0.972 to 0.993.

Going from GUUCCGUUGGCGUAAUGGUAACGCGUCUCCCUCCUAAGGAGAAGACUGCGGGUUCGAGUCCCGCACGGAACG to GUUCCGUUGGCGUAAUGGUAACGCGUCUCCCUCCUAAGGAGAAGACUGCGGGUUCGAGUCCGGUACCGAACG, the yeast fitness falls from 0.985 to 0.614.

Compared with GUUCCGUUGGCGUAAUGGUAACGCGUCUCCCUCCUAAGGAGAAGACUGCGGGUUCGAGUCCAGUAUGGAACG, GUUCCGUUGGCGUAAUGGUAACGCGUCUCCCUCCUAAGGAGAAGACUGCGGGUUCGAGUCCAGUAGGGAACG is higher in yeast fitness: 0.694 for the first, 0.718 for the second.

First: GUUCCGUUGGCGUAAUGGUAACGCGUCUCCCUCCUAAGGAGAAGACUGCGGGUUCGAGUCCCAUAGGGGACG
Second: GUUCCGUUGGCGUAAUGGUAACGCGUCUCCCUCCUAAGGAGAAGACUGCGGGUUCGAGUCCCGUGAGGAACG
The yeast fitness of the first is lower: at most 0.5 for the first, 0.716 for the second.

Going from GUUCCGUUGGCGUAAUGGUAACGCGUCUCCCUCCUAAGGAGAAGACUGCGGGUUCGAGUCCCGUGUGGAACG to GUUCCGUUGGCGUAAUGGUAACGCGUCUCCCUCCUAAGGAGAAGACUGCGGGUUCGAGUCCCGUGCGGCACG, the yeast fitness falls from 0.993 to 0.984.

Going from GUUCCGUUGGCGUAAUGGUAACGCGUCUCCCUCCUAAGGAGAAGACUGCGGGUUCGAGUCCCAUACAGAACG to GUUCCGUUGGCGUAAUGGUAACGCGUCUCCCUCCUAAGGAGAAGACUGCGGGUUCGAGUCCCGAACGGUACG, the yeast fitness rises from 0.693 to 0.834.

First: GUUCCGUUGGCGUAAUGGUAACGCGUCUCCCUCCUAAGGAGAAGACUGCGGGUUCGAGUCCCGUACUGUACG
Second: GUUCCGUUGGCGUAAUGGUAACGCGUCUCCCUCCUAAGGAGAAGACUGCGGGUUCGAGUCCCGUUCCGAACG
The yeast fitness of the first is higher: 0.887 for the first, 0.64 for the second.

Compared with GUUCCGUUGGCGUAAUGGUAACGCGUCUCCCUCCUAAGGAGAAGACUGCGGGUUCGAGUCUCGUUCGGAACG, GUUCCGUUGGCGUAAUGGUAACGCGUCUCCCUCCUAAGGAGAAGACUGCGGGUUCGAGUCCCGUCCGCAACG is higher in yeast fitness: 0.724 for the first, 0.778 for the second.

Going from GUUCCGUUGGCGUAAUGGUAACGCGUCUCCCUCCUAAGGAGAAGACUGCGGGUUCGAGUCCCUUACGGUACG to GUUCCGUUGGCGUAAUGGUAACGCGUCUCCCUCCUAAGGAGAAGACUGCGGGUUCGAGUCCUGCACGGAACG, the yeast fitness rises from 0.83 to 1.02.

First: GUUCCGUUGGCGUAAUGGUAACGCGUCUCCCUCCUAAGGAGAAGACUGCGGGUUCGAGUCCCGCACGGACCG
Second: GUUCCGUUGGCGUAAUGGUAACGCGUCUCCCUCCUAAGGAGAAGACUGCGGGUUCGAGUCCCCUCAGGAACG
The yeast fitness of the first is higher: 0.967 for the first, at most 0.5 for the second.

First: GUUCCGUUGGCGUAAUGGUAACGCGUCUCCCUCCUAAGGAGAAGACUGCGGGUUCGAGUCCCGUACACAACG
Second: GUUCCGUUGGCGUAAUGGUAACGCGUCUCCCUCCUAAGGAGAAGACUGCGGGUUCGAGUCCUGUCCGGACCG
The yeast fitness of the first is higher: 0.819 for the first, 0.619 for the second.

First: GUUCCGUUGGCGUAAUGGUAACGCGUCUCCCUCCUAAGGAGAAGACUGCGGGUUCGAGUCCCAUAAGGAACG
Second: GUUCCGUUGGCGUAAUGGUAACGCGUCUCCCUCCUAAGGAGAAGACUGCGGGUUCGAGUCCCGUAGUGAACG
The yeast fitness of the first is higher: 0.72 for the first, 0.63 for the second.

First: GUUCCGUUGGCGUAAUGGUAACGCGUCUCCCUCCUAAGGAGAAGACUGCGGGUUCGAGUCCCGUAGCGAACG
Second: GUUCCGUUGGCGUAAUGGUAACGCGUCUCCCUCCUAAGGAGAAGACUGCGGGUUCGAGUCCCGUCCGGACCG
The yeast fitness of the first is lower: 0.733 for the first, 1.03 for the second.

Compared with GUUCCGUUGGCGUAAUGGUAACGCGUCUCCCUCCUAAGGAGAAGACUGCGGGUUCGAGUCCCAUUCGGAACG, GUUCCGUUGGCGUAAUGGUAACGCGUCUCCCUCCUAAGGAGAAGACUGCGGGUUCGAGUCCAGUACGGACCG is higher in yeast fitness: 0.945 for the first, 0.955 for the second.

First: GUUCCGUUGGCGUAAUGGUAACGCGUCUCCCUCCUAAGGAGAAGACUGCGGGUUCGAGUCCUGUACCGAACG
Second: GUUCCGUUGGCGUAAUGGUAACGCGUCUCCCUCCUAAGGAGAAGACUGCGGGUUCGAGUCCCGUACAGAACG
The yeast fitness of the first is lower: 0.917 for the first, 0.951 for the second.

First: GUUCCGUUGGCGUAAUGGUAACGCGUCUCCCUCCUAAGGAGAAGACUGCGGGUUCGAGUCCCGUACUGAACG
Second: GUUCCGUUGGCGUAAUGGUAACGCGUCUCCCUCCUAAGGAGAAGACUGCGGGUUCGAGUCCCGUACCGAACG
The yeast fitness of the first is lower: 0.918 for the first, 0.986 for the second.

Going from GUUCCGUUGGCGUAAUGGUAACGCGUCUCCCUCCUAAGGAGAAGACUGCGGGUUCGAGUCCUGUACGGAGCG to GUUCCGUUGGCGUAAUGGUAACGCGUCUCCCUCCUAAGGAGAAGACUGCGGGUUCGAGUCCAGUUCGGAACG, the yeast fitness falls from 0.997 to 0.772.

Compared with GUUCCGUUGGCGUAAUGGUAACGCGUCUCCCUCCUAAGGAGAAGACUGCGGGUUCGAGUCCCGUACGUCACG, GUUCCGUUGGCGUAAUGGUAACGCGUCUCCCUCCUAAGGAGAAGACUGCGGGUUCGAGUCCCGUAUGGAUCG is higher in yeast fitness: 0.817 for the first, 0.923 for the second.

Compared with GUUCCGUUGGCGUAAUGGUAACGCGUCUCCCUCCUAAGGAGAAGACUGCGGGUUCGAGUCCUGUUCAGAACG, GUUCCGUUGGCGUAAUGGUAACGCGUCUCCCUCCUAAGGAGAAGACUGCGGGUUCGAGUCCCGUUCGGAGCG is higher in yeast fitness: 0.532 for the first, 1.05 for the second.

Compared with GUUCCGUUGGCGUAAUGGUAACGCGUCUCCCUCCUAAGGAGAAGACUGCGGGUUCGAGUCCCGUACCUAACG, GUUCCGUUGGCGUAAUGGUAACGCGUCUCCCUCCUAAGGAGAAGACUGCGGGUUCGAGUCGCGUACUGAACG is lower in yeast fitness: 0.676 for the first, 0.61 for the second.

First: GUUCCGUUGGCGUAAUGGUAACGCGUCUCCCUCCUAAGGAGAAGACUGCGGGUUCGAGUCCCGUACUCAACG
Second: GUUCCGUUGGCGUAAUGGUAACGCGUCUCCCUCCUAAGGAGAAGACUGCGGGUUCGAGUCCUGUAUGGAACG
The yeast fitness of the first is lower: 0.773 for the first, 1.06 for the second.
